Active and inactive are the calls of the source. No cut-off for these calls is given here.
What was measured:
HeLa [1] = experiment: Anticancer activity against human HeLa cells assessed as cell viability after 48 hrs by CCK8 assay; type: functional, cell-based
Method in brief: (§1)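 Seeded at 1000 cells/well in DMEM with 10% FBS at 37 °C, 5% CO2, overnight pre-incubation. Serial dilutions from a 100 mM DMSO stock gave final 0–50 µM, with 48 h exposure. CCK-8 read at 450 nm. IC50 fitted against DMSO control, given with s.d., n = 3 independent experiments.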

HepG2 = experiment: Anticancer activity against human HepG2 cells assessed as cell viability after 48 hrs by CCK8 assay; type: functional, cell-based; settings: HepG2, 48 h; method in brief: as §1
HT-1080 [2] = experiment: Anticancer activity against human HT1080 cells assessed as cell viability after 48 hrs by CCK8 assay; type: functional, cell-based; settings: HT-1080, 48 h; method in brief: as §1
MCF7 [3] = experiment: Anticancer activity against human MCF7 cells assessed as cell viability after 48 hrs by CCK8 assay; type: functional, cell-based; settings: MCF7, 48 h; method in brief: as §1
SK-N-MC [4] = experiment: Anticancer activity against human SK-N-MC cells assessed as cell viability after 48 hrs by CCK8 assay; type: functional, cell-based; method in brief: as §1
HT-1080 [5] = experiment: Anticancer activity against human HT1080 cells assessed as vacuole formation at 20 uM after 24 hrs by phase contrast microscopic analysis; type: functional, cell-based
SK-N-MC [6] = experiment: Anticancer activity against human SK-N-MC cells assessed as vacuole formation at 20 uM after 24 hrs by phase contrast microscopic analysis; type: functional, cell-based
[7] = Cytotoxicity against HDF assessed as cell viability at 20 uM after 24 to 48 hrs by CCK8 assay relative to control; type: cell-based; settings: human, HDF cells; read-out: Activity
Method in brief: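 C2C12 or HDF cells, seeded at 5000/well, given 20 µM or 0.1% DMSO for 24 h or 48 h. CCK-8 absorbance read at 450 nm, relative to DMSO control. Six parallel wells, at least three independent repeats.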

C2C12 = experiment: Cytotoxicity against mouse C2C12 cells assessed as vacuole formation at 20 uM after 24 hrs by phase contrast microscopic analysis relative to control; type: cell-based; settings: c2c12, 24 h
Method in brief: (§2)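 C2C12 or HDF cells given 20 µM or 0.1% DMSO for 24 h, then imaged live by phase-contrast microscopy.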

[8] = Cytotoxicity against HDF assessed as vacuole formation at 20 uM after 24 hrs by phase contrast microscopic analysis relative to control; type: cell-based; settings: human; method in brief: as §2
HeLa [9] = experiment: Anticancer activity against human HeLa cells assessed as cell viability at 20 uM after 48 hrs by CCK8 assay relative to control; type: functional; settings: read-out: Activity
Method in brief: (§3)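 Cells (5000/well, pre-incubated overnight) exposed to 20 µM for 48 h. CCK-8 absorbance read at 450 nm. Viability given as percent of vehicle (DMSO) control, mean ± SD. Six parallel wells per condition, at least three independent repeats.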

MCF7 [10] = experiment: Anticancer activity against human MCF7 cells assessed as cell viability at 20 uM after 48 hrs by CCK8 assay relative to control; type: functional; settings: MCF7, 48 h, read-out: Activity; method in brief: as §3
SK-N-MC [11] = experiment: Anticancer activity against human SK-N-MC cells assessed as cell viability at 20 uM after 48 hrs by CCK8 assay relative to control; type: functional; settings: read-out: Activity; method in brief: as §3
HeLa [12] = experiment: Anticancer activity against human HeLa cells assessed as vacuole formation at 20 uM after 12 hrs by phase contrast microscopic analysis; type: functional, cell-based
HeLa [13] = experiment: Induction of apoptosis in human HeLa cells assessed as increase in cleaved caspase-3 levels at 30 to 100 uM after 48 hrs by Western blot analysis; type: functional, cell-based
Method in brief: (§4)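 HeLa given indicated concentrations. RIPA lysates, BCA-quantified, SDS-PAGE and PVDF transfer. Anti-caspase-3 or anti-PARP1 applied overnight at 4 °C after 1 h 5% milk block, secondary 2 h at RT. Infrared imaging, GAPDH as loading control.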

HeLa [14] = experiment: Induction of apoptosis in human HeLa cells assessed as increase in cleaved PARP1 levels at 20 to 30 uM after 24 to 48 hrs by Western blot analysis; type: functional, cell-based; method in brief: as §4
HeLa [15] = experiment: Induction of autophagy in human HeLa cells assessed as LC3-2 accumulation at 20 uM preincubated cells with 3-MA followed by compound addition measured after 24 hrs by Western blot analysis; type: functional, cell-based
Method in brief: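 HeLa pretreated 1 h with or without 3-MA, then 20 µM for 24 h. Lysed in RIPA with protease inhibitors, protein by BCA, SDS-PAGE onto PVDF. Blocked 5% milk, anti-LC3 overnight at 4 °C, secondary 2 h at RT. Infrared imaging, GAPDH loading control.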

HeLa [16] = experiment: Anticancer activity against human HeLa cells assessed as decrease in cell viability at 20 uM preincubated cells with 3-MA followed by compound addition measured after 24 to 48 hrs by CCK8 assay; type: functional, cell-based
Method in brief: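 HeLa cells pretreated 1 h with or without 3-MA, then exposed to 20 µM or 0.1% DMSO for 24 h or 48 h. Viability by CCK-8 absorbance at 450 nm.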

HeLa [17] = experiment: Anticancer activity against human HeLa cells assessed as vacuole formation preincubated cells with 3-MA followed by compound addition measured after 24 hrs by phase contrast microscopic analysis; type: functional, cell-based
Method in brief: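 HeLa cells pretreated 1 h with or without 3-MA before compound or DMSO. Phase-contrast images obtained after 24 h.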

HeLa [18] = experiment: Induction of macropinocytosis in human HeLa cells assessed as lucifer yellow accumulation in phase-lucent vacuole at 20 uM after 24 hrs by confocal microscopic analysis; type: functional, cell-based
HeLa [19] = experiment: Induction of macropinocytosis in human HeLa cells assessed as colocalization of lucifer yellow and late endosomal marker Rab7 at 20 uM after 6 to 24 hrs by confocal microscopic analysis; type: functional, cell-based; settings: TDE = time-dependent effect
Method in brief: (§5)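 HeLa on poly-L-lysine coverslips given 0.1% DMSO or 20 µM for indicated times, then loaded with Lucifer yellow CH. Fixed in 4% PFA 30 min, permeabilized with 0.1% Triton X-100, blocked with 5% BSA. Anti-EEA1, -LAMP1 or -Rab7 applied overnight at 4 °C, Alexa488 secondary 1 h, DAPI counterstain. Confocal imaging.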

HeLa [20] = experiment: Induction of macropinocytosis in human HeLa cells assessed as colocalization of lucifer yellow and lysosomal marker LAMP1 at 20 uM after 6 to 24 hrs by confocal microscopic analysis; type: functional, cell-based; settings: TDE = time-dependent effect; method in brief: as §5
HeLa [21] = experiment: Induction of methuosis in human HeLa cells assessed as decrease in cell viability preincubated cells with dynamin inhibitor dynasore for 1 hr followed by compound addition measured after 48 hrs by CCK8 assay; type: functional, cell-based
HeLa [22] = experiment: Induction of methuosis in human HeLa cells assessed as increase in vacuole formation preincubated cells with dynamin inhibitor dynasore for 1 hr followed by compound addition measured after 24 hrs by phase contrast microscopic analysis; type: functional, cell-based
Method in brief: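 HeLa cells grown in DMEM with 10% FBS, 100 U/ml penicillin and 100 µg/ml streptomycin at 37 °C, 5% CO2 humidified air. The inhibitor was added before compound exposure. Vacuolization was judged in live cells by phase-contrast microscopy.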

HeLa [23] = experiment: Induction of methuosis in human HeLa cells assessed as decrease in cell viability at 20 uM preincubated with macropinocytosis inhibitor EIPA for 30 mins followed by compound addition measured after 24 to 72 hrs by CCK8 assay; type: functional, cell-based
Method in brief: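 HeLa pretreated 30 min with or without 50 µM EIPA, then given 20 µM or DMSO. CCK-8 viability read at the indicated times.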

Structure (SMILES): C[C@H]1[C@H](C)CC[C@]2(C(=O)O)CC[C@]3(C)C(=CC[C@@H]4[C@@]5(C)Cc6cnn(-c7ccc(C#N)cc7)c6C(C)(C)[C@@H]5CC[C@]43C)[C@H]12
- IC50 (HeLa [1]): 15.1 µM
- IC50 (HepG2): 16.6 µM
- IC50 (HT-1080 [2]): 17.2 µM
- IC50 (MCF7 [3]): 17.6 µM
- IC50 (SK-N-MC [4]): 17.1 µM
- Activity (HT-1080 [5]): Active
- Activity (SK-N-MC [6]): Active
- viability at 20 µM [7]: 28%
- Activity (C2C12): Toxic
- Activity [8]: Toxic
- viability at 20 µM (HeLa [9]): 18.6%
- viability at 20 µM (MCF7 [10]): 25.2%
- viability at 20 µM (SK-N-MC [11]): 28.6%
- Activity (HeLa [12]): Active
- Activity (HeLa [13]): Active
- Activity (HeLa [14]): Active
- Activity (HeLa [15]): inactive
- Activity (HeLa [16]): Active
- Activity (HeLa [17]): Active
- Activity (HeLa [18]): Active
- Activity (HeLa [19]): Tde
- Activity (HeLa [20]): Tde
- Activity (HeLa [21]): inactive
- Activity (HeLa [22]): inactive
- Activity (HeLa [23]): inactive
